Many of the other results were omitted from the sample, so hits are more common in it than they were.
MPTP inh – permeability transition pore inhibition; hit rate 1.4% among 360,000; inhibition, % at 10 µM; isolated mouse mitochondria, Ca2+ swelling absorbance, 30 min; AID 602449;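 active = inhibition of 50% or more, scaled per plate between neutral and stimulator controls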;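 also: 0% = DMSO wells given calcium and 100% = 1 mM EGTA wells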
L major viab – Leishmania major promastigote growth inhibition; Leishmania major promastigotes, resazurin fluorescence viability; inhibition, % at 10 µM; hit rate 9% among 200,000; AID 1063; in the data active = inhibition above about 50%;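 also: promastigotes grown with compound for 44 hours at 28 °C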
Lipid droplet – hepatic lipid droplet formation modulation; AML12 mouse hepatocytes, oleate lipid droplets, BODIPY imaging; inhibition, % at 6.5 µM; hit rate 0.4% among 240,000;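 active = lipid droplet intensity inhibited by at least 50%, with more than 500 cells counted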
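Assay system: AML12 mouse liver cells | Compound dosing: One dose, 6.5 µM compound | Read-out basis: Droplet intensity reduction, % inhibition | Measured by: Fluorescence imaging, 20x objective, two fields per well | Schedule: Overnight treatment with compound plus oleate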
Redox H2O2 prof – compounds producing H2O2 with reducing agent – biochemical, NIH compound library profiling, artefact control for MLSCN library redox annotation, primary screen. DTT-dependent redox cycling H2O2, phenol red/HRP absorbance; 100% = 100 µM peroxide control, 0% = buffer. activation, % at 10 µM. hit rate 0.03% among 200,000;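 active = activation of at least 50% relative to the plate's high and low controls in the primary single-dose screen; inactive = activation below 50%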;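 also: compound incubated with DTT at 0.8 mM final as the reducing agent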
T cruzi inh – T. cruzi replication inhibition. T. cruzi beta-gal in NIH3T3, luminescence, 90 h. hit rate 1.4% among 300,000. inhibition, % (test concentration not listed);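 active = mean inhibition across valid replicates above about 55%, limit read from the data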;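 also: signal also drops with host cell toxicity which is not excluded here; 0% = plate median of DMSO wells and 100% = zero luminescence signal; higher percent means less beta-gal luminescence so fewer parasites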
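System: Mouse NIH/3T3 fibroblasts infected with β-gal-expressing T. cruzi Tulahuen C4 | Quantity: NIH/3T3 cells, 5,000 per well | Reagent: 5000 reporter trypomastigotes per well | Dosing: Compound pinned at 50 nL/well, DMSO | Schedule: 3 h host attachment, then at least 90 h co-culture | Detection: GalScreen luminescence, 60 min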
* = called active by the depositor; / = not tested or not shown.

SMILES	MPTP inh	L major viab	Lipid droplet	Redox H2O2 prof	T cruzi inh
Cc1ccc(NC2CCCN(C(=O)CSc3ccncc3)C2)cc1C (configuration not stated)	1	/	-9	/	56*
Cc1cc(=O)c(C(=O)c2ccccc2)c(C)o1	3	/	/	/	-10
COc1ccc(CC(=O)O/N=C(\N)Cc2ccc(OC)c(OC)c2)cc1	0	92*	/	-3	11
CCn1nc(C)c(CN2CCCC(CO)(Cc3cccc(Cl)c3)C2)c1C (configuration not stated)	3	53*	-33	0	55*
Cc1ccc(S(=O)(=O)N2CCN(S(=O)(=O)c3ccccc3Br)CC2)cc1	0	/	/	/	/
Cc1ccc(S(=O)(=O)CCC(=O)c2cccc([N+](=O)[O-])c2)cc1	0	/	0	/	58*
CCOc1ccc(CN2CCN(Cc3cccc4nonc34)CC2CCO)cc1 (configuration not stated)	-2	27	7	-1	60*
O=C(Nc1cc(C(F)(F)F)ccc1N1CCCC1)C1CCCO1 (configuration not stated)	0	/	/	/	/
Cc1c(C(=O)N/N=C/c2ccncc2)nnn1-c1nonc1N	0	/	/	/	/
Cc1ccc(NC(=O)c2c(O)c3ccccc3n(C)c2=O)nc1	1	71*	/	0	3
COc1ccc(-c2c(C)[nH]n3c(=O)c(Cc4ccccc4)c(C)nc23)cc1OC	2	17	3	0	-1
OC(CNCc1ccc(-c2ccccc2)cc1)c1ccccc1 (configuration not stated)	10	99*	26	-1	30
COc1ccc(NC(=O)Cn2ncn3nc(-c4ccc(OC)cc4)cc3c2=O)cc1	-1	/	-8	/	14
Cc1ccc(Nc2nc(-c3c(C)nc4ncccn34)cs2)cc1	-1	60*	/	1	-44
Cc1ccc(-n2nc(C)c3c(C)c(CCC(=O)Nc4ccc(CN5CCCC5)cc4)c(C)nc32)cc1	4	/	33	/	72*
CN(C)c1ccc(/C=N/N=C(N)N)cc1[N+](=O)[O-]	-1	-4	1	0	78*
CCOC(=O)c1cnc2ccc(Br)cc2c1NCCO	0	3	2	0	37
CC(C)C(NC(=O)c1ccc(C(C)(C)C)cc1)C(=O)OCC(=O)NC(=O)Cc1ccccc1 (configuration not stated)	0	50*	-6	-1	-8
CC1/C(=N/O)CC(c2ccco2)NC1c1ccco1 (configuration not stated)	1	-5	-18	0	-15
CC(C)[C@H](NC(=O)c1ccccc1)C(=O)OCC(=O)NCCC1=CCCCC1	4	59*	-8	0	-4
COCCN(C(=S)Nc1ccc(C)cc1C)C(C)c1cccs1 (configuration not stated)	1	41	-35	0	-10
CCC(C)(C)NC(=O)/C=C/c1cnc2ccccc2n1	-1	52*	4	/	3
Cn1c(=O)n(C)c2cc(/C=N/N=C3/NC(=O)C(CC(=O)O)S3)ccc21 (configuration not stated)	1	-2	12	-1	-4
COc1ccccc1-n1c(=O)c(C#N)c(-c2ccc([N+](=O)[O-])cc2)c2cc(C(=O)c3cc(F)ccc3O)cnc21	-1	46	-17	0	42
COc1cc(NC(=O)CN2C(=O)NC(C)(c3ccc4ccccc4c3)C2=O)c(C)cc1[N+](=O)[O-] (configuration not stated)	0	30	8	0	15
SMILES	MPTP inh	L major viab	Lipid droplet	Redox H2O2 prof	T cruzi inh
CCc1nc2c(OCc3ccc(Cl)cc3)cccn2c1N(C)C(=O)c1ccc2c(c1)OCO2	2	/	/	/	/
CCCCSc1nc2ccc(Nc3nc(N4CCOCC4)nc(N4CCOCC4)n3)cc2s1	1	33	/	2	57*
O=C(CN(C(=O)CCC(=O)Nc1nccs1)c1ccc(F)cc1)NCc1ccco1	-2	34	/	1	8
CCC(=O)Nc1ccc(/C(C)=N/NC(=O)c2c(-c3ccccc3Cl)noc2C)cc1	-1	96*	10	-1	-26
O=C(NCCCN1CCOCC1)c1ccc(Br)cc1Br	/	81*	18	-1	-6
FC(F)Oc1ccc(NC(=S)Nn2cnnc2)cc1	1	-9	16	-1	-11
CCCCN(CCCC)C(=S)N/N=C/c1c(C)[nH]n(-c2ccccc2)c1=O	20	96*	/	-3	-21
Cc1ccc(C(=O)N(CCCN(C)C)c2nc3ccc(Cl)cc3s2)cc1C	-1	82*	11	0	70*
C=CCN(CC=C)CCOc1ccccc1	1	54*	2	0	-22
O=C(/C=C/c1cc(Br)ccc1O)c1ccco1	41	/	-10	/	-20
c1ccc(-c2nc(N3CCNCC3)nc3ccccc23)cc1	13	100*	20	0	1
Nc1nc(SCc2ccccc2)sc1C(=O)N1CCCCC1	2	/	/	/	/
Cc1ccc(-n2ccc(=O)c(C(=O)Nc3ccc(S(=O)(=O)Nc4onc(C)c4C)cc3)n2)cc1	0	/	8	/	-14
Cc1ccc(CNC(=O)c2ccc(OCC3CCCO3)cc2)cc1 (configuration not stated)	0	68*	9	0	-11
COc1ccc(CC(=O)Nc2nc(-c3ccc(F)c(F)c3)cs2)cc1	0	/	0	/	14
CC(C)CC(=O)/C(=C\c1ccc(Cl)cc1Cl)n1cncn1	1	100*	-6	-1	45
COC(=O)c1ccc(COc2ccc(/C=N/NC(N)=S)cc2)o1	3	/	2	/	55*
COc1ccc(C(=O)NC(=S)Nc2ccccc2F)cc1	0	64*	-25	-1	-10
COc1ccc(C(CNC(=O)c2oc3cc(Br)ccc3c2C)N2CCCCC2)cc1 (configuration not stated)	2	/	-2	/	5
O=C(N/N=C/c1ccc2c(c1)OCO2)c1cc(-c2ccccc2Cl)nc2ccccc12	-1	56*	/	0	13
COC(=O)c1ccc(C(=O)OC)c(NC(=O)N2c3ccccc3Sc3ccccc32)c1	4	2	16	0	8
Cc1cccnc1Nc1nc(-c2ccccn2)cs1	-2	100*	-95	0	40
CC(=O)c1ccc(NC(=S)NC(=O)/C=C/c2ccccc2)cc1	2	/	0	/	-2
CCn1c(/C=C/c2ccccc2)nc2ccccc21	-2	77*	/	-4	-4

Bioassay records from PubChem.
